Experimental data published in ChEMBL document CHEMBL3351385, “Synthesis and preliminary mechanistic evaluation of 5-(p-tolyl)-1-(quinolin-2-yl)pyrazole-3-carboxylic acid amides with potent antiproliferative activity on human cancer cell lines” (Eur J Med Chem, 2014).
pIC50: −log10 of the molar value. The source made the active and inactive calls. No cut-off for these calls is given here.

Assays:
[1] = Cytotoxicity against human HuH7 cells after 72 hrs by SRB assay; type: functional, cell-based; conditions: Huh-7, 72 h
Outline: (§1)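 Cells kept in DMEM with 10% FCS and penicillin/streptomycin at 37°C, 5% CO2. 2000–3000 cells/well were seeded, and medium was refreshed the next day. DMSO solutions were added over 2.5–40 µM with matched DMSO-only controls for 72 h. Cells were then TCA-fixed, stained with 0.4% SRB in 1% acetic acid, solubilized in 10 mM Tris pH 8 and read at 515 nm. Data were normalized to DMSO wells and expressed as mean ±SD.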

[2] = Cytotoxicity against human HCT116 cells after 72 hrs by SRB assay; type: functional, cell-based; conditions: HCT-116, 72 h; outline: as §1
MCF7 = experiment: Cytotoxicity against human MCF7 cells after 72 hrs by SRB assay; type: functional, cell-based; conditions: MCF7, 72 h; outline: as §1
[3] = Induction of cell cycle arrest in human Mahlavu cells assessed as accumulation at G0/G1 phase at cytotoxic IC50 level after 48 hrs by propidium iodide staining based FACS method; type: functional
[4] = Induction of cell cycle arrest in human HuH7 cells assessed as accumulation at G2/M phase at cytotoxic IC50 level after 48 hrs by propidium iodide staining based FACS method; type: functional, Huh-7
Outline: (§2)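 Huh7 cells were seeded at 150,000–300,000 per 100-mm dish and left 24 h. […] Cells were stained with a propidium iodide-containing cell cycle reagent, and subG1, G0/G1, S and G2/M fractions were scored by flow cytometry.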

[5] = Induction of cell cycle arrest in human HuH7 cells assessed as accumulation at G0/G1 phase at cytotoxic IC50 level after 48 hrs by propidium iodide staining based FACS method; type: functional, Huh-7; outline: as §2
[6] = Induction of cell cycle arrest in human HuH7 cells assessed as accumulation at S phase at cytotoxic IC50 level after 48 hrs by propidium iodide staining based FACS method; type: functional, Huh-7; outline: as §2
[7] = Induction of cell cycle arrest in human Mahlavu cells assessed as accumulation at G2/M phase at cytotoxic IC50 level after 48 hrs by propidium iodide staining based FACS method; type: functional
Huh-7 [8] = experiment: Induction of cell death in human HuH7 cells assessed as DNA fragmentation at cytotoxic IC50 level after 72 hrs by Hoechst 33258 staining based […]; type: functional
Outline: (§3)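 Cells were washed in cold PBS, fixed 10 min in cold methanol and stained with Hoechst 33258 at 3 µg/mL for 5 min in the dark. Nuclear condensation and fragmentation were examined by fluorescence microscopy at 40×.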

Huh-7 [9] = experiment: Induction of cell death in human HuH7 cells assessed as nuclear condensation at cytotoxic IC50 level after 72 hrs by Hoechst 33258 staining based […]; type: functional; outline: as §3
Huh-7 [10] = experiment: Induction of cell death in human HuH7 cells assessed as induction of intracytoplasmic vacuoles at cytotoxic IC50 level after 72 hrs by inverted light microscopy; type: functional, cell-based
Outline: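 They were viewed under an inverted light microscope at 20× for death morphology, including intracytoplasmic vacuoles.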

[11] = Induction of cell cycle arrest in human Mahlavu cells assessed as accumulation at S phase at cytotoxic IC50 level after 48 hrs by propidium iodide staining based FACS method; type: functional
Huh-7 [12] = experiment: Induction of autophagy in human HuH7 cells assessed as increase in LC3-2 formation at cytotoxic IC50 level after 72 hrs by Western blotting method; type: functional, cell-based

Row | Compound | pIC50 [1] | pIC50 [2] | pIC50 (MCF7) | other results
1 | Cc1ccc(-c2cc(C(=O)N3CCN(c4c(Cl)cncc4Cl)CC3)nn2-c2ccc3ccccc3n2)cc1 | 5.34 | 5.32 | 5.01 | 
2 | Cc1ccc(-c2cc(C(=O)N3CCN(c4ccc(C(F)(F)F)cn4)CC3)nn2-c2ccc3ccccc3n2)cc1 | 4.68 | 4.77 | 4.35 | 
3 | Cc1ccc(-c2cc(C(=O)Nc3ccncc3)nn2-c2ccc3ccccc3n2)cc1 | 5.10 | 5.09 | 4.81 | 
4 | Cc1ccc(-c2cc(C(=O)Nc3ncc(Br)cc3Br)nn2-c2ccc3ccccc3n2)cc1 | 4.94 | 5.02 | 4.77 | 
5 | Cc1ccc(-c2cc(C(=O)N3CCN(c4ccncc4)CC3)nn2-c2ccc3ccccc3n2)cc1 | 5.11 | 5.15 | 5.33 | Activity [3]: 52.9%; Activity [4]: 33%; Activity [5]: 57.2%; Activity [6]: 7.2%; Activity [7]: 24.4%; Activity (Huh-7 [8]): Active; Activity (Huh-7 [9]): Active; Activity (Huh-7 [10]): Active; Activity [11]: 17%; Activity (Huh-7 [12]): Active
6 | COc1ncccc1NC(=O)c1cc(-c2ccc(C)cc2)n(-c2ccc3ccccc3n2)n1 | 5.10 | 4.80 | 4.52 | 
7 | CC[C@@]1(O)C(=O)OCc2c1cc1n(c2=O)Cc2cc3ccccc3nc2-1 [CAMPTOTHECIN] | 8.40 | 9.82 | 9.22 | 
8 | Cc1ccc(-c2cc(C(=O)N3CCN(c4ncccc4C(F)(F)F)CC3)nn2-c2ccc3ccccc3n2)cc1 | 4.90 | 5.01 | 5.24 | 
9 | Cc1ccc(-c2cc(C(=O)N3CCN(c4cccc(C(F)(F)F)n4)CC3)nn2-c2ccc3ccccc3n2)cc1 | 4.99 | 5.03 | 4.94 | 
10 | Cc1ccc(-c2cc(C(=O)NCc3cccnc3)nn2-c2ccc3ccccc3n2)cc1 | 4.85 | 4.95 | 4.72 | Activity [3]: 56.1%; Activity [4]: 32.3%; Activity [5]: 56.1%; Activity [6]: 10.5%; Activity [7]: 28.5%; Activity (Huh-7 [8]): Active; Activity (Huh-7 [9]): Active; Activity (Huh-7 [10]): Active; Activity [11]: 14%; Activity (Huh-7 [12]): Active
11 | Cc1ccc(-c2cc(C(=O)N3CCN(c4ccccn4)CC3)nn2-c2ccc3ccccc3n2)cc1 | 5.32 | 5.29 | 4.92 | 
12 | Cc1ccc(-c2cc(C(=O)Nc3ccncc3Br)nn2-c2ccc3ccccc3n2)cc1 | 4.88 | 4.81 | 4.96 | 
13 | Cc1ccc(-c2cc(C(=O)N3CCN(c4ncc(C(F)(F)F)cc4Cl)CC3)nn2-c2ccc3ccccc3n2)cc1 | 5.10 | 4.88 | 4.32 | 
14 | Cc1ccc(-c2cc(C(=O)N3CCN(c4ncccc4C#N)CC3)nn2-c2ccc3ccccc3n2)cc1 | 4.67 | 4.40 | 4.10 | 
15 | Cc1ccc(-c2cc(C(=O)Nc3ccc(Cl)nc3Cl)nn2-c2ccc3ccccc3n2)cc1 | 4.85 | 5.10 | 4.90 | 
